H9c2 TAG inh – inhibitors of triacylglycerol accumulation; inhibition, % at 12.5 µM; H9c2 cells, Nile Red lipid (TAG) fluorescence; cells loaded with 200 µM oleic acid; 230,000 tested, 0.66% active; AID 651582;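 active means pattern-corrected inhibition of lipid staining of at least 50% with the nuclear-stain viability signal not falling by more than 50%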
GSK3B inh – human GSK3beta kinase inhibition; 300,000 tested, 0.038% active; GST-GSK3beta kinase, ADP-Glo luminescence, 60 min; hits give low values; P49841; activity score (negative = inhibition), % at 10 µM;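 active means more than half of replicate wells score below -50%, meaning over 50% inhibition versus plate controls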
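Assay system: GST-tagged human GSK3beta kinase, cell-free; Input: 1.6 ng GSK3beta; Medium: Tris/MgCl2 kinase buffer; Timing: 60 min enzyme reaction, room temperature; Signal: ADP-Glo luminescence quantifying ADP generated by kinase; Evaluation: score relative to plate controls; Benchmarks: DMSO neutral wells and GW8510 at 20 µM as positive.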
Hep lipid drop – hepatic lipid droplet formation modulation | 240,000 tested, 0.4% active | AID 1656 | AML12 mouse hepatocytes, oleate lipid droplets, BODIPY imaging | inhibition, % at 6.5 µM;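 active means lipid droplet intensity inhibited by at least 50%, with more than 500 cells counted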
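Technique: fluorescence imaging, 20x objective, two fields per well / Assay system: AML12 hepatocytes (mouse) / Measure: % inhibition of lipid droplet signal / Doses: 6.5 µM single-point dosing / Incubation: overnight exposure / Reagent: 100 µM oleic acid challenge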
LANA-H2A inh – blocks KSHV LANA binding to histone H2A/H2B | cell-free LANA-H2A/H2B peptide, fluorescence polarization | inhibition, % (no concentration beside the values) | 320,000 tested, 0.6% active | AID 2629; in the data active means inhibition mostly above about 10%, no sharp cut-off; inactive means mostly below about 6.7%
GSK3 alpha inh – blocks human GSK-3 alpha kinase; AID 2650; inhibition, % at 10 µM; ADP-Glo luminescence, 60 min; P49840; 320,000 tested, 0.1% active;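 active means more than half of replicates show inhibition above 20%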;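 further: GST-tagged GSK-3 alpha with peptide substrate and 25 µM ATP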
STK33 inh – inhibitors of human STK33 kinase; Q9BYT3; purified STK33, MBP phosphorylation, ADP-Glo luminescence; inhibition, % at 10 µM; 320,000 tested, 0.073% active; AID 2661;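 active means inhibition at or above 25%, using the most active replicate where run in duplicate; inactive means inhibition below 25%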
A number is an active result; – = inactive; ? = inconclusive; · = not tested or not shown; + = active, no number. A selection: hits, their analogues and other compounds. The true share with any hit is near 1.3%.

SMILES | H9c2 TAG inh | GSK3B inh | Hep lipid drop | LANA-H2A inh | GSK3 alpha inh | STK33 inh
O=C(CSC1=NCCS1)NC(c1ccccc1)c1ccccc1 | · | – | – | – | – | –
CCN(CC)C(=S)SCC(=O)c1ccccc1 | – | – | · | – | – | –
O=C(Nc1cc(C(=O)Nc2ccccc2C(=O)O)cc(C(=O)Nc2ccccc2C(=O)O)c1)c1ccccc1 | – | – | – | – | – | 49
CC1CC(OCC(O)C[N+]2(C)CCOCC2)CC(C)(C)C1 (centres undefined) | – | – | – | – | – | –
CCCC[C@@H]1CNCCN1CCc1cc(C(F)(F)F)cc(C(F)(F)F)c1 | – | – | · | – | – | –
Cc1noc(C)c1COC(=O)c1cc(S(=O)(=O)N2CCOCC2)ccc1F | – | · | · | 31 | – | –
COc1ccc(/C(C)=N/Nc2nccnc2Cl)cc1 | – | · | · | – | – | –
CC(C)CCN(C)C1CCN(S(=O)(=O)c2cccc(C(F)(F)F)c2)CC1 | – | – | – | 25 | – | –
O=C1NC(Cc2ccc(O)cc2)c2nc3cc(F)c(F)cc3c(=O)n2-c2cc3ccccc3cc21 (centres undefined) | – | · | · | · | · | ·
CC(=O)Nc1ccc(S(=O)(=O)NCC(=O)OCC(=O)N2CCc3ccccc32)cc1 | – | – | – | 11 | – | –
CC(=O)N1CCc2c(sc(NC(=O)CCS(=O)(=O)c3ccccc3)c2C(N)=O)C1 | – | – | – | 32.6 | – | –
CCC(=O)Nc1ccc(C(=O)COC(=O)Cc2ccsc2)cc1 | – | · | · | 17.7 | – | –
O=C(OCCN1C(=O)c2cccc3c(N4CCOCC4)ccc(c23)C1=O)c1ccc(Cl)cc1 | · | – | ? | 12 | – | –
CC(OC(=O)c1ccc(S(=O)(=O)N(C)C)cc1)C(=O)Nc1ccc(Cl)cn1 (centres undefined) | – | – | – | 12 | – | –
CC1(C)S[C@@H]2[C@H](NC(=O)[C@H](N)c3ccccc3)C(=O)N2[C@H]1C(=O)O | – | – | – | – | – | –
CC(=O)N1CC=C2C(C#N)=C(N)C(C#N)(C#N)C(CCc3ccccc3)C2C1 (centres undefined) | – | – | – | – | – | –
CC(C)C(=O)Nc1cccc(NC(=S)NC(=O)c2cccs2)c1 | – | – | – | – | – | –
COc1ccc(-n2ccc(=O)c(C(=O)O)n2)c(OC)c1 | · | – | – | – | – | –
OC(C#CCN1CCCCCC1)(c1ccccc1)c1cccnc1 (centres undefined) | – | – | – | 15 | – | –
O=C(Nc1ccccc1)C(Cc1ccccc1)NC(=O)C12CC3CC(CC(C3)C1)C2 (centres undefined) | · | – | · | – | – | –
CCN1C(N(C)CCc2c[nH]c3ccccc23)=N[C@@H](c2cccc(C(F)(F)F)c2)C(C(=O)OC)=C1C | 112 | · | · | – | – | –
O=C1CC2(CCN(C(=O)c3cccc(Br)c3)CC2)Oc2ccccc21 | – | – | · | 18.5 | – | –
O=C(Nc1ccccc1C(=O)O)c1cccc(S(=O)(=O)Nc2ccc(Br)cc2)c1 | · | – | – | 19 | – | –
Cc1ccc(-n2c(C)c([N+](=O)[O-])c3ccc(O)c(CN(C)C)c32)cc1 | – | – | – | – | – | –
CCCc1cc(=O)[nH]c(SCC(=O)N2CCc3ccccc32)n1 | – | · | · | – | – | –
SMILES | H9c2 TAG inh | GSK3B inh | Hep lipid drop | LANA-H2A inh | GSK3 alpha inh | STK33 inh
CN(C(=O)c1ccc(NC(=O)c2ccco2)cc1)c1ccccc1 | – | – | – | – | – | –
CN(C)CCN(C(=O)c1ccc2ccccc2c1)c1nc2cc3c(cc2s1)OCCO3 | – | – | – | – | – | –
O=C1Nc2ccccc2C12NCCc1c2[nH]c2ccccc12 (centres undefined) | · | – | – | – | – | –
c1cncc(C2Nc3ccccc3-c3nc4ccccc4n32)c1 (centres undefined) | · | – | – | – | – | 39
CC(C)(C)C(=O)Nc1cccc(OC(F)(F)C(F)Cl)c1 (centres undefined) | – | – | – | 32 | – | –
O=C(N/N=C/c1cccs1)c1cc(-c2cccc3ccccc23)n[nH]1 | · | – | – | 17.0 | – | –
COc1cc(/C=C/C(=O)OCC(=O)NC(=O)NC(C)C)cc(S(=O)(=O)N2CCc3ccccc32)c1OC | – | – | – | 26 | – | –
CCc1ccc(C(=O)N/N=C/c2ccc(Cl)cc2Cl)nc1 | · | – | – | 40.3 | – | –
O=S(=O)(NC1=NCCCCC1)c1ccc(F)cc1F | – | · | · | – | – | –
O=C(COc1ccc(S(=O)(=O)NC2CCCCC2)cc1)Nc1ccc2c(c1)OCCO2 | – | – | · | – | – | –
CCOC(=O)CNC(=O)CSc1ccc2nnc(-c3ccc(F)cc3)n2n1 | – | – | – | – | – | –
c1ccc(-n2cc(CN3CCCC(CN4CCCC4)C3)c(-c3ccc4c(c3)OCO4)n2)cc1 (centres undefined) | · | – | – | 21.2 | – | –
Cc1ncsc1C(=O)N1N=C2/C(=C/c3ccc(N4CCOCC4)cc3)CCCC2C1c1ccc(N2CCOCC2)cc1 (centres undefined) | · | – | · | – | – | –
Cc1ccc(C(=O)N2CCCC(CCC(=O)N3CCN(c4ccccn4)CC3)C2)cn1 (centres undefined) | – | – | – | 10 | – | –
CCOC(=O)CSc1ccc2nnc(-c3ccncc3)n2n1 | – | – | – | – | 81.2 | –
CC(C)N=c1cc2n(-c3ccc(Cl)cc3)c3ccccc3nc-2cc1Nc1ccc(Cl)cc1 | 137 | – | · | – | – | –
COc1ccc2nc(NN=C(C)c3ccccn3)cc(C)c2c1 | 67.2 | · | · | · | · | ·
Cc1c(CC(=O)O)c(=O)oc2cc(OCc3ccc(Cl)cc3)ccc12 | · | – | · | 44 | – | –
CC(OC(=O)c1cc(S(=O)(=O)N2CCOCC2)ccc1F)C(=O)NC1CCCC1 (centres undefined) | – | · | · | 25 | – | –
O=C(Nc1ccccc1C(=O)O)c1cccc(NS(=O)(=O)c2ccc(Br)cc2)c1 | · | – | – | – | – | –
O=C1N=C(N2CCCC2C(=O)O)S/C1=C\c1ccco1 (centres undefined) | · | – | – | – | – | –
CC(=O)c1ccc(NC(=O)COc2ccccc2C(=O)Nc2ccc(C)cn2)cc1 | – | – | – | – | – | –
N#CC1(NC(=O)COC(=O)c2nc(Cl)c(Cl)c(N)c2Cl)CCCCC1 | – | – | · | 14 | – | –
O=C(/C=C/c1ccccc1)OCC(=O)c1ccc[nH]1 | – | – | · | – | – | –
CC1Cc2cc(-c3csc(NC(=O)CCl)n3)ccc2N1C(=O)C1CC1 (centres undefined) | – | · | · | · | · | ·
COc1ccc(C)cc1S(=O)(=O)N1CCCC(C(=O)NCC2CCCO2)C1 (centres undefined) | · | – | – | – | – | –
O=C(N/N=C/c1cc(Br)ccc1O)c1ccncc1 | 55.9 | – | – | – | – | –
COc1cc(NC(=S)NC(=O)c2cccs2)ccc1NC(=O)C(C)C | – | – | – | 37 | – | –
CC(C(=O)OCC(=O)Nc1ccccc1OC(F)F)N1C(=O)C2CC=CCC2C1=O (centres undefined) | – | · | · | · | · | ·
